# Reference: ChEMBL document CHEMBL1124407, “Synthesis of gastrin antagonists, analogues of the C-terminal tetrapeptide of gastrin, by introduction of a beta-homo residue” (J Med Chem, 1989)
# Where a SMILES comes first, the peptide text is derived from it. [ ]: non-standard residue; d: D form. The star is where a group is joined. β3hF = N[C@H](CC(=O)O)Cc1ccccc1; Boc = CC(C)(C)OC(=O)*
# Columns and labels:
# [1] = target: T1, Gastrin/cholecystokinin type B receptor (Rattus norvegicus) (UniProt P30553); assay: Activity in vivo gastrin-induced acid secretion in rats; format: functional, organism-based
# T1 sequence (whole entry): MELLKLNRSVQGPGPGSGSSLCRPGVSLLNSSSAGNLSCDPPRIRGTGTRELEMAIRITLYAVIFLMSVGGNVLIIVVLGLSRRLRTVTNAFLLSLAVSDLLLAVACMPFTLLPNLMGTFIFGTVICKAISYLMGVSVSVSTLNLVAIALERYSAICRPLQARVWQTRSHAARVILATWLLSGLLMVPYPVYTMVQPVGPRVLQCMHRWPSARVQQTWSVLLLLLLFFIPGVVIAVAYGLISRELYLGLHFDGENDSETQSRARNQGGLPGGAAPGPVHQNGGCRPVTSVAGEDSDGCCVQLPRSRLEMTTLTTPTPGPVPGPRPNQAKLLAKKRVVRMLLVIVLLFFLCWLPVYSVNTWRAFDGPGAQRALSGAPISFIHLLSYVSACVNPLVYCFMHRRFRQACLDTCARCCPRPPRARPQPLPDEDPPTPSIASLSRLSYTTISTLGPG
# In short: (§1)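 Anesthetized rats; cumulative gastric pH recorded over time as the index of acid secretion. Peptides and (Leu15)-human gastrin I were given as intravenous bolus in 0.9% NaCl. Secreted H+ was taken from the difference between stimulated and basal traces. For inhibition, peptide in alkaline water was injected together with gastrin (usually 80 pmol) at various doses. Response was expressed as percent of the gastrin-alone H+ output.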
# Rattus norvegicus = assay: Activity of compound on in vivo gastrin-induced acid secretion in rats; Agonist; format: functional, organism-based; details: filed as agonist; in short: as §1
SMILES,ED50 [1] [mg/kg],ED50 (Rattus norvegicus)
CC(C)CC(CC(=O)N[C@H](CC(=O)O)C(=O)N[C@H](Cc1ccccc1)C(N)=O)NC(=O)C(Cc1c[nH]c2ccccc12)NC(=O)OC(C)(C)C (stereo partly drawn),5,–
CC(C)C[C@@H](CC(=O)NC(CC(=O)O)C(=O)NCCc1ccccc1)NC(=O)[C@@H](Cc1c[nH]c2ccccc12)NC(=O)OC(C)(C)C (stereo partly drawn),0.5,–
CC(C)C[C@H](CC(=O)N[C@@H](CC(=O)O)C(=O)N[C@@H](Cc1ccccc1)C(N)=O)NC(=O)[C@@H](Cc1c[nH]c2ccccc12)NC(=O)OC(C)(C)C,7.5,–
CC(C)C[C@H](NC(=O)[C@H](Cc1c[nH]c2ccccc12)NC(=O)OC(C)(C)C)C(=O)N[C@@H](CC(=O)O)C(=O)N[C@H](CC(N)=O)Cc1ccccc1 (Boc-WLD[β3hF]-NH2),7,–
CC(C)C[C@H](NC(=O)[C@H](Cc1c[nH]c2ccccc12)NC(=O)OC(C)(C)C)C(=O)N[C@H](CC(=O)O)CC(=O)NCCc1ccccc1,0.5,–
CC(C)C[C@@H](CC(=O)N[C@@H](CC(=O)O)C(=O)N[C@@H](Cc1ccccc1)C(N)=O)NC(=O)[C@H](Cc1c[nH]c2ccccc12)NC(=O)OC(C)(C)C,1.5,–
CC(C)C[C@H](NC(=O)[C@H](Cc1c[nH]c2ccccc12)NC(=O)OC(C)(C)C)C(=O)N[C@H](CC(=O)O)CC(=O)N[C@H](Cc1ccccc1)C(N)=O,0.1,–
CC(C)CC(NC(=O)[C@@H](Cc1c[nH]c2ccccc12)NC(=O)OC(C)(C)C)C(=O)N[C@H](CC(=O)O)CC(=O)NCCc1ccccc1 (stereo in doubt),2.5,–
CC(C)C[C@H](NC(=O)[C@H](Cc1c[nH]c2ccccc12)NC(=O)OC(C)(C)C)C(=O)N[C@@H](CC(=O)O)C(=O)N[C@@H](Cc1ccccc1)C(N)=O (Boc-WLDF-NH2),–,Agonist
CC(C)CC(CC(=O)NC(CC(=O)O)C(=O)NCCc1ccccc1)NC(=O)C(Cc1c[nH]c2ccccc12)NC(=O)OC(C)(C)C (stereo not drawn),0.5,–
CC(C)CC(NC(=O)[C@@H](Cc1c[nH]c2ccccc12)NC(=O)OC(C)(C)C)C(=O)N[C@H](CC(=O)O)CC(=O)NCc1ccccc1 (stereo in doubt),1,–
CC(C)CC(CC(=O)N[C@H](CC(=O)O)C(=O)NCc1ccccc1)NC(=O)C(Cc1c[nH]c2ccccc12)NC(=O)OC(C)(C)C (stereo partly drawn),1.5,–
CC(C)C[C@@H](CC(=O)NC(CC(=O)O)C(=O)NCc1ccccc1)NC(=O)[C@@H](Cc1c[nH]c2ccccc12)NC(=O)OC(C)(C)C (stereo partly drawn),5,–
CC(C)CC(CC(=O)N[C@H](CC(=O)O)C(=O)NCCc1ccccc1)NC(=O)C(Cc1c[nH]c2ccccc12)NC(=O)OC(C)(C)C (stereo partly drawn),0.8,–
CC(C)C[C@H](NC(=O)[C@H](Cc1c[nH]c2ccccc12)NC(=O)OC(C)(C)C)C(=O)N[C@H](CC(=O)O)CC(=O)NCc1ccccc1,0.2,–
CC(C)CC(CC(=O)NC(CC(=O)O)C(=O)NCc1ccccc1)NC(=O)C(Cc1c[nH]c2ccccc12)NC(=O)OC(C)(C)C (stereo not drawn),0.5,–
CC(C)CC(NC(=O)[C@@H](Cc1c[nH]c2ccccc12)NC(=O)OC(C)(C)C)C(=O)N[C@H](CC(=O)O)CC(=O)NC(Cc1ccccc1)C(N)=O (stereo in doubt),2.5,–
CC(C)C[C@H](NC(=O)[C@H](Cc1c[nH]c2ccccc12)NC(=O)OC(C)(C)C)C(=O)N[C@H](CC(=O)O)CC(=O)N[C@@H](Cc1ccccc1)C(N)=O,0.1,–
